Measurements collected from several papers.
Tmem97: Sigma intracellular receptor 2 (Tmem97, Rattus norvegicus, UniProt Q5U3Y7)
blaNDM-1: Metallo-beta-lactamase type 2 (blaNDM-1, Klebsiella pneumoniae, UniProt C7C422)
HTR2B: 5-hydroxytryptamine receptor 2B (HTR2B, Homo sapiens, UniProt P41595)
HTR2C: 5-hydroxytryptamine receptor 2C (HTR2C, Homo sapiens, UniProt P28335)

SMILES	target	test	setting	quantity	value
CCCN1CCc2cc(OC)cc3c2[C@H]1Cc1ccc(O)c(O)c1-3	D(3) dopamine receptor (Drd3, Rattus norvegicus, UniProt P19020)	binding, radioligand	cell membranes	Kd	2.02 nM
CCCCN1CCc2cc(OC)c(OC)cc2C1	Tmem97	ligand displacement, radioligand	cell membranes	Ki	15 nM
CC1(C)S[C@H]2CS[C@H](CS)N2[C@@H]1C(=O)O	blaNDM-1	enzyme activity, inhibitor, absorbance	pH 7.5	Ki	18000 nM
CN(C)CCc1c[nH]c2ccc(Cn3cncn3)cc12	HTR2B	calcium signal, agonist, fluorescence		EC50	14000 nM
CCN(CC)CCNC(=O)c1ccc(F)cc1	Tmem97	ligand displacement, radioligand	cell membranes	Ki	120000 nM
COc1cc2c3c(c1OC)-c1ccccc1CC3NCC2 (stereo not drawn)	HTR2C	ligand displacement, radioligand	cell membranes	Ki	446 nM
CCC1CCN(C(=O)[C@H](CCCNC(=N)N)NS(=O)(=O)c2cccc3c(N(C)C)cccc23)CC1	Prothrombin (F2, Bos taurus, UniProt P00735)	binding, ITC		Kd	22 nM
COc1ccc2cccc(C(CO)CNC(=O)CF)c2c1 (stereo not drawn)	Melatonin receptor type 1A (MTNR1A, Homo sapiens, UniProt P48039)	GTPγS binding, agonist, radiometric	cell membranes	EC50	79.4 nM
CC(C)[C@@H](Nc1nc(I)nc2c1ncn2[C@H]1[C@H](O)[C@H](O)[C@]2(CO)C[C@H]12)C1CC1	HTR2C	ligand displacement, radioligand		Ki	344 nM
Ic1ccccc1CN[C@@H]1C2CCN(CC2)[C@@H]1C(c1ccccc1)c1ccccc1 (racemic)	Substance-P receptor (TACR1, Homo sapiens, UniProt P25103)	ligand displacement, radioligand		IC50	7.25 nM
COc1cc2c3c(c1OC)-c1ccccc1C[C@H]3N(C)CC2	HTR2C	ligand displacement, radioligand	cell membranes	Ki	22.2 nM
COc1cc(CC(C)N)c(OC)cc1I (racemic)	HTR2C	ligand displacement, radioligand		Ki	0.42 nM
CSC[C@@]12C[C@@H]1[C@@H](n1cnc3c(N[C@H](C(C)C)C4CC4)nc(Cl)nc31)[C@H](O)[C@@H]2O	HTR2C	ligand displacement, radioligand		Ki	2570 nM
O=C(O)[C@H]1CS[C@@H]2CS[C@@H](CS)N12	blaNDM-1	enzyme activity, inhibitor, absorbance	pH 7.5	Ki	19000 nM
CSc1nc(N[C@H](C(C)C)C2CC2)c2ncn([C@H]3[C@H](O)[C@H](O)[C@]4(CO)C[C@H]34)c2n1	HTR2C	ligand displacement, radioligand		Ki	432 nM
COc1cc(CC(C)N)c(OC)cc1I (stereo not drawn)	HTR2B	ligand displacement, radioligand		Ki	1.2 nM
CC(C)C(Nc1nc(Cl)nc2c1ncn2[C@H]1[C@H](O)[C@H](O)[C@]2(CO)C[C@H]12)C(C)C	HTR2C	ligand displacement, radioligand		Ki	1160 nM
C[C@H](N)Cn1ncc2ccc3c(c21)CCCO3	5-hydroxytryptamine receptor 2A (Rattus norvegicus, UniProt P14842)	calcium signal, agonist, fluorescence		EC50	22.5 nM
